ChEMBL document CHEMBL4359899, “Synthesis, evaluation and structural investigations of potent purple acid phosphatase inhibitors as drug leads for osteoporosis” (Eur J Med Chem, 2019)

Assays:
[1] = species: Sus scrofa; assay: Competitive inhibition of pig PAP using varying levels of pNPP as substrate measured at pH 4.9 by UV-vis spectrophotometric analysis
In short: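 Purified pig PAP, first reduced to the FeIII-FeII form (0.77 mM β-mercaptoethanol, 10 min, 37 °C), at 8.4 nM. p-NPP 1–15 mM in 0.1 M acetate pH 4.9 with 25% DMSO, 25 °C. p-Nitrophenol formation read at 405 nm (Δε 342.9 mol−1 L cm−1). Inhibitor concentration varied; Kic fitted by non-linear regression to a general inhibition equation.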

[2] = Solubility of the compound in 25% DMSO; assay type: physicochemical
[3] = molecular target: T1, Fe(3+)-Zn(2+) purple acid phosphatase (Phaseolus vulgaris) (UniProt P80366); assay: Competitive inhibition of red kidney bean PAP using varying levels of pNPP as substrate measured at pH 6.2 by UV-vis spectrophotometric analysis
T1 sequence (whole entry): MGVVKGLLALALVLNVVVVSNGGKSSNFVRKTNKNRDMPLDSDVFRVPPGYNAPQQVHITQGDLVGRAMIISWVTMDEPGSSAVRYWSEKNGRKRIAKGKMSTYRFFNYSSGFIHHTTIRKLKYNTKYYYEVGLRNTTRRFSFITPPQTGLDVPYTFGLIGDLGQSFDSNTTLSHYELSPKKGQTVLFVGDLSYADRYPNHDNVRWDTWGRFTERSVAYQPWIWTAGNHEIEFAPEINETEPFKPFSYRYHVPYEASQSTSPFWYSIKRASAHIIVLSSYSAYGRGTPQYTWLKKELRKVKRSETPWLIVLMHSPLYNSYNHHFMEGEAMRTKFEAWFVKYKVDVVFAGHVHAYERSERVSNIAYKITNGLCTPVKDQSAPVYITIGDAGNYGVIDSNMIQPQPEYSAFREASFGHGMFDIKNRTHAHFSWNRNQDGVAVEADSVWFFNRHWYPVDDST
In short: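 Red kidney bean PAP (rkbPAP), purified, at 8.4 nM. p-NPP 1–15 mM in 0.1 M MES pH 6.2 with 25% DMSO, 25 °C. p-Nitrophenol formation followed at 405 nm (Δε 1834.4 mol−1 L cm−1). Inhibitor concentration varied; competitive constant Kic from non-linear regression using a general inhibition equation.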

[4] = Inhibition of human PAP assessed as dephosphorylation of 4-methylumbelliferyl phosphate to 4-methylumbelliferone using 4-methylumbelliferyl phosphate as substrate measured for 15 mins by micro-fluorescence detector method

Structure (SMILES) | Kic [1] | solubility [2] | Kic [3] | IC50 [4]
CCCCCCCCCCCCOC(c1cccc2ccccc12)P(=O)(O)O (racemic) | 0.7 µM | Soluble | 4.5 µM | 
CCCCCCCCCCCCCCCCCCOC(c1cccc2ccccc12)P(=O)(O)O (racemic) | 0.2 µM | Soluble | 0.5 µM | 
CCCCCCCCCCCCCCCCCCCCOC(c1cccc2ccccc12)P(=O)(O)O (racemic) | 4.4 µM | Soluble | 0.8 µM | 
CCCCCCCCCCCCCCCCOC(c1cccc2ccccc12)P(=O)(O)O (racemic) | 0.6 µM | Soluble | 0.4 µM | 
CCCCCCCCCCCCCCCCCCCCCCOC(c1cccc2ccccc12)P(=O)(O)O (racemic) | 62 µM | Soluble | 14 µM | 
CCCCCCCCCCCCCCOC(c1cccc2ccccc12)P(=O)(O)O (racemic) | 1.1 µM | Soluble | 0.2 µM | 
O=C(c1ccccc1)C(C(=O)c1ccccc1)(c1cccc2ccccc12)P(=O)(O)O |  |  |  | 1400 nM
